High-throughput results (PubChem)
Sampled rows, rich in hits. Any-hit rate of the full collection: about 0.55%.
V1R ag counter – V1a receptor agonism, counter-screen for OXTR agonists. P37288. CHO-V1R cells, Fluo-8 calcium fluorescence, agonist mode; 0% DMSO, 100% 3 nM vasopressin. activation, % at 3 µM. hit rate 0.25% among 320,000;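 active = activation above the mean activation of all tested compounds plus 3 SD, per screening run, cut at about 20% in these data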;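 note: signal is peak over basal fluorescence ratio across a 100 second FLIPR read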
Target sequence (P37288 whole entry, looked up): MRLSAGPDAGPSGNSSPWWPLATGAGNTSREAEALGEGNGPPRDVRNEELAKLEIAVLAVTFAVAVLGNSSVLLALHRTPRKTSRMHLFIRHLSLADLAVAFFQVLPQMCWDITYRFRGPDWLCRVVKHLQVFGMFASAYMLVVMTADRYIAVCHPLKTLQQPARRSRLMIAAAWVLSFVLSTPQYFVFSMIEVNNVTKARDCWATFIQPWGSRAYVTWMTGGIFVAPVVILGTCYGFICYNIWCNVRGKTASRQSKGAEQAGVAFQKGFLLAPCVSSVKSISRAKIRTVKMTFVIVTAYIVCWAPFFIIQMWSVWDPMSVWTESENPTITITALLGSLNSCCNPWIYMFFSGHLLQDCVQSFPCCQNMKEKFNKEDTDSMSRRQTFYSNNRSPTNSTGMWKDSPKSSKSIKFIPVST
TRPN1 ag – agonists of zebrafish TRPN1 channel | activation, % at 3 µM | hit rate 0.18% among 220,000 | HEK293 zebrafish TRPN1-YFP, Fluo-8 calcium fluorescence; 100% = response to 87 µM carbachol;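 active = activation above its plate's cutoff, the mean activation of test wells on that plate plus 3 SD, cut at about 19% in these data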;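 note: 0% = DMSO alone and 100% = 87 µM carbachol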
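Assay system: Zebrafish TRPN1-YFP in HEK293 cells | Incubation: Dye loading 1 h at 37 °C, then 30 min room temperature | Measured by: Kinetic Fluo-8 fluorescence, ex 470-495, em 515-575 nm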
OXTR agonist – activates the human oxytocin receptor; CHO-OTR cells, Fluo-8 calcium fluorescence; normalized: DMSO 0%, oxytocin 100%; activation, % at 3 µM; hit rate 0.32% among 320,000; AID 2435;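 active = activation above the mean of all tested compounds plus 3 SD, cutoff set per screening run, cut at about 20% in these data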;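 note: peak over basal fluorescence ratio from a 100 s FLIPR kinetic read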
TRPML3 ag – agonists of human TRPML3 channel. Q8TDD5. HEK293 TRPML3-YFP, Fluo-8 calcium fluorescence; 100% = the carbachol control signal. activation, % at 3 µM. hit rate 0.29% among 220,000. AID 1448;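 active = activation above its plate's cutoff, the mean activation of the plate's test wells plus 3 SD, cut at about 12% in these data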;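 note: 0% = DMSO only wells and 100% = carbachol wells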
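system = HEK293 cells stably carrying human TRPML3-YFP | doses = one concentration, 3 µM nominal, 0.3% DMSO | timing = dye loading 1 h 37 °C then 30 min ambient, 125 s read | detection = Fluo-8 calcium dye fluorescence, ex 470-495, em 515-575 nm | benchmarks = high control carbachol 87 µM, low control DMSO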
OXTR potentiate – potentiators of human oxytocin receptor; P30559; CHO-OTR cells, Fluo-8 calcium fluorescence, potentiator mode; 0% = oxytocin EC15, 100% = EC100; activation, % at 3 µM; hit rate 0.061% among 320,000;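 active = activation above that plate's cutoff, the mean activation of tested compounds plus 3 SD, cut at about 6.6% in these data, passing the limit was not always enough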;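 note: 100% uses oxytocin at 75 nM as the full agonist control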
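System: human OTR in CHO cells; Also added: sub-maximal oxytocin, roughly EC15; Timing: compound 6 min at room temperature before oxytocin, 100 s read; Technique: Fluo-8 intracellular calcium fluorescence, ex 470-495, em 515-575 nm; Controls: oxytocin EC15 low and EC100 high; Replication: singlicate.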
The depositor's hits bear a star; . = no result shown.

SMILES	V1R ag counter	TRPN1 ag	OXTR agonist	TRPML3 ag	OXTR potentiate
O=C(Nc1cc(-c2ccccc2)nn1C1CCCCC1)c1ccc(Cl)cc1	2.0	.	1.7	.	-10.8
CCCC(=O)Nc1cc(S(=O)(=O)N2CCCCC2)ccc1N1CCOCC1	0.3	.	0.9	.	0.4
COc1ccc(CC(=O)Nc2cccc(/C(C)=N/NC(=O)C3(C)CC3(Br)Br)c2)cc1 (stereo not drawn)	1.0	.	0.8	.	-4.9
CCCOc1ccc(-c2c(C(=O)N/N=C/c3ccc(C)o3)nnn2-c2nonc2N)cc1	4.0	.	-0.8	.	-1.1
COc1ccccc1C(=O)NC(=S)NNC(=O)c1sc2ccccc2c1Cl	25.2*	3.0	46.2*	1.2	-9.7
N=C1/C(=C\c2coc3ccccc3c2=O)C(=O)N=C2SC(c3ccncc3)=NN12	98.3*	61.1*	92.2*	33.7*	-8.3
N#C/C(=N\Nc1ccc(Cl)c(Cl)c1)C(=O)C1CC1	9.9	19.6*	11.9	8.0	-22.0
Cc1ccc(NS(=O)(=O)c2ccc(OCC(=O)NCc3ccncc3)cc2)cc1	-0.7	0.5	-1.4	0.3	-6.9
Cc1nc2ccccc2n1CCC(=O)O	-1.2	-0.4	0.7	0.8	-4.0
Cc1cc(S(=O)(=O)Nc2ccc(C(=O)NCC3(N4CCCCC4)CCCCC3)cc2)ccc1F	0.1	.	0.7	.	6.5
CN1CCN(C2=CC3=CC(=C(C#N)C#N)CCC3CC2)CC1 (stereo not drawn)	.	617.2*	.	328.9*	.
CCN1C(=O)c2cccc3c(S(=O)(=O)NCc4ccccc4)ccc1c23	1.7	.	0.7	.	-8.0
CCOc1ccc(NS(=O)(=O)c2ccc(C(=O)NCc3ccccn3)cc2)cc1	26.9*	.	30.9*	.	-18.8
CC(C)N(Cc1nc(-c2ccccc2)no1)S(=O)(=O)c1ccccc1	0.8	-1.1	-2.1	25.2*	-3.7
CC(C)CSC1=NSC2=NC(=O)/C(=C\c3coc4ccccc4c3=O)C(=N)N12	43.2*	21.4*	120.8*	12.9*	-21.4
CCOC(=O)/C(C#N)=C/Nc1ccccc1NS(=O)(=O)c1ccc(C)c(C)c1	0.1	-1.6	0.9	0.5	-3.8
CCN(CC)c1ccc(/C=C/C(=O)c2ccc(Br)cc2)cc1	153.8*	55.8*	142.9*	58.9*	-7.4
C=CCn1c(SCC(=O)N2CCCC2=O)nc2sc(CC)cc2c1=O	40.0*	.	38.2*	.	-11.7
O=C(Nc1ccccc1)c1ccccc1NS(=O)(=O)c1ccc(Cl)s1	11.0	29.4*	10.2	15.6*	-12.6
CCOC(=O)C1CN(S(=O)(=O)c2ccc(C)cc2)CCN1S(=O)(=O)c1ccc(C)cc1 (stereo not drawn)	0.7	21.5*	0.4	0.4	-4.3
CCOc1ccc(NS(=O)(=O)c2ccc(C(=O)NCC3(N4CCCCC4)CCCCC3)cc2)cc1	24.8*	.	35.5*	.	-11.0
CC1(c2ccc(OC(F)F)cc2)NC(=O)N(CC(=O)Nc2ccc(N3CCCCC3)cc2)C1=O (stereo not drawn)	26.8*	.	26.6*	.	-21.1
Nn1c(SCC(=O)Nc2ccc(N3CCOCC3)cc2)nnc1-c1cccc(F)c1	-0.1	.	0.6	.	-8.1
CCOC(=O)CN1C(=O)S/C(=C/c2ccc3c(c2)n(C)c(=O)n3C)C1=O	0.2	0.3	0.8	-0.2	-1.9
CNC(=O)c1c(NC(=O)c2ccco2)sc2c1CCC2	-1.7	.	-0.9	.	-8.9
SMILES	V1R ag counter	TRPN1 ag	OXTR agonist	TRPML3 ag	OXTR potentiate
COc1cccc(-c2ccnc3[nH]n(-c4ccccc4)c(=O)c23)c1	-0.3	.	0.6	.	-2.7
O=C(CSc1nnc(NC(=O)c2cccc(Cl)c2)s1)NCC1CCCO1 (stereo not drawn)	2.5	.	-0.4	.	-2.7
COc1ccc(CC(=O)NC(=S)Nc2cccc(C)c2)cc1	26.5*	.	26.1*	.	-20.1
CC1(C)CC(=O)N(c2cc(Cl)cc(Cl)c2)C(=O)C1	0.0	.	0.0	.	-6.7
CC1CC(=O)N(CC(=O)NCc2ccc(F)cc2)c2ccccc2S1(=O)=O (stereo not drawn)	-0.4	.	0.9	.	0.0
CC1Oc2ccccc2N(Cc2ccc(F)cc2)C1=O (stereo not drawn)	-1.7	.	-1.8	.	-10.9
COc1cc(-c2n[nH]c(=S)n2/N=C/c2cccn2C)cc(OC)c1OC	51.1*	64.2*	72.5*	34.6*	-21.6
CN(C)c1ccc(/C=C2\SC(=S)N(Nc3ncc(C(F)(F)F)cc3Cl)C2=O)cc1	91.6*	14.4	72.5*	7.8	-4.9
CN1C(=O)c2cccc3c(Cl)ccc(c23)C1=O	-0.1	0.8	-1.9	0.6	-1.4
CCOC(=O)Cc1cnc(NC(=O)Cn2nnc(-c3ccc(OCC)cc3)n2)s1	18.0	3.7	19.1	6.4	-21.7
COc1ccc(CC(=O)NC(=S)Nc2cccc(CO)c2)cc1	27.2*	.	28.1*	.	-20.4
O=C(COC(=O)c1cccc(Cl)c1)Nc1cccc(S(=O)(=O)NC2=NCCC2)c1	0.9	.	2.4	.	-8.3
CCOC(=O)Cn1c(=O)oc2cc(S(=O)(=O)Nc3ccc(F)cc3)ccc21	33.0*	19.1*	36.0*	6.7	-10.4
COc1cc(C(=O)NCCC(=O)N2CCC3(CC2)NCCc2[nH]cnc23)cc(OC)c1OC	1.1	.	1.0	.	4.5
COc1ccc(NC(=O)c2cc(C)cc(C)c2)cc1S(=O)(=O)N1CCCCC1	-1.2	.	-1.8	.	-4.7
N#C/C(=C/c1ccncc1)c1nc2ccccc2s1	55.2*	33.6*	26.8*	19.3*	-6.1
CCN(CC)c1ccc(C2Nc3cccc4cccc(c34)N2)c(O)c1	0.5	0.0	32.0*	-0.6	0.8
CC(C)C(NC(=O)c1ccc(C(C)(C)C)cc1)C(=O)Nc1ccc(N2CCOCC2)cc1 (stereo not drawn)	-0.3	.	-0.5	.	-4.8
CC(=O)Nc1cccc(C(=O)/C=C/c2ccc(N(C)C)cc2)c1	132.2*	43.8*	194.5*	20.0*	-19.4
Nc1c(C=C2C=CC(=O)C=C2)c(=O)nc2sc(CC(=O)N3CCOCC3)nn12	1.1	.	0.1	.	-3.5
O=C1CC/C=C\C[C@@H](CC(=O)N(CCO)Cc2ccccc2)C(=O)N[C@H](Cc2c[nH]c3ccccc23)CO1	0.0	.	0.0	.	-7.2
CC(Oc1cc2oc(=O)cc(-c3ccccc3)c2cc1Cl)C(=O)NCC1CCC(C(=O)O)CC1 (stereo not drawn)	0.7	.	0.0	.	-1.3
CC1(c2ccc(OC(F)F)cc2)NC(=O)N(CC(=O)Nc2cccnc2Cl)C1=O (stereo not drawn)	47.5*	.	60.1*	.	-21.9
N#CC(C#N)=C1C=C2C=C(N3CCCCCC3)CCC2CC1 (stereo not drawn)	.	890.7*	.	365.7*	.
CCOc1cccc2sc(N(CCCN(C)C)C(=O)c3ccc(S(=O)(=O)N4CCc5ccccc5C4)cc3)nc12	35.2*	.	25.1*	.	-16.5
SMILES	V1R ag counter	TRPN1 ag	OXTR agonist	TRPML3 ag	OXTR potentiate
CCCCCCCCCC[N+](C)(C)CC/C=C1/c2ccccc2Sc2ccc(Cl)cc21	36.9*	.	31.3*	.	-12.8
O=C(C[C@H]1C/C=C\CC[C@H](Cc2ccc(F)cc2)C(=O)O[C@@H](c2ccccc2)CNC1=O)N[C@H](CO)Cc1ccccc1	51.9*	.	33.3*	.	-8.8
COc1ccc(C(=O)NNC(=S)NC(=O)c2ccc(OC)cc2)cc1	28.2*	.	43.1*	.	-26.5
CC(=O)n1cc(N(C(=O)CCl)c2ccc([N+](=O)[O-])cc2)c2ccccc21	5.1	3.8	9.9	2.1	-4.2
O=C(COC(=O)c1ccccc1NC(=O)c1ccco1)NC1CCCCC1	-0.4	-0.4	-1.0	0.3	-15.2
CNC(=O)c1c(NC(=O)CS(=O)(=O)c2ccccc2)sc(C)c1C	-1.1	.	-0.3	.	-7.4
COc1cc(/C=C(\C#N)c2nc3ccccc3o2)ccc1O	23.9*	65.5*	29.7*	16.0*	-32.5
